Bioassay records as filed in PubChem.
T cruzi inh = T. cruzi replication inhibition | T. cruzi beta-gal in NIH3T3, luminescence, 90 h | inhibition, % (test concentration not listed) | AID 1885 | actives 1.4% (n = 300,000);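 active = mean inhibition across valid replicates above about 55%, limit read from the data; inconclusive = mean below that limit but half or more replicates reach it; inactive = mean below it, under half of replicates reach it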;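 note: signal also drops with host cell toxicity which is not excluded here; higher percent means less beta-gal luminescence so fewer parasites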
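assay system = mouse NIH/3T3 fibroblasts infected with β-gal-expressing T. cruzi Tulahuen C4 | input = 5,000 NIH/3T3 host cells per well | buffer or medium = DMEM plus 2% FBS | timing = 3 h host attachment, then at least 90 h co-culture | measured by = GalScreen luminescence, 60 min | evaluation = luminescence reflecting intracellular parasite burden, expressed as percent inhibition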
NALP3 yeast inh = inhibitors of NALP3 inflammasome in yeast; Yeast reconstituted NLRP3/ASC/caspase-1, beta-gal luminescence, 24 h; inhibition, % at 10 µM; actives 0.39% (n = 330,000); AID 2825;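 active = inhibition of 50% or more; inactive = inhibition below 50%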
NALP1 yeast inh = blocks the NALP1 inflammasome reconstituted in yeast. S. cerevisiae NALP1/ASC/caspase-1 growth, X-gal OD620, 72 h. inhibition, % at 10 µM. actives 0.61% (n = 280,000). AID 2071; in the data active = inhibition mostly above about 24%, no sharp cut-off; inactive = mostly below about 32%
Calb FLC = C. albicans growth modulation with fluconazole | C. albicans CaCi-2 + fluconazole, Alamar Blue growth, 48 h | actives 0.57% (n = 300,000) | growth inhibition, % (concentration not given with the values) | AID 1979;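 active = growth inhibition above about 58% in most replicates, limit read from the data, passing the limit was not always enough; inconclusive = exactly half the replicates above a set limit; inactive = most replicates below a set limit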;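 note: all wells also contain fluconazole at 8 µg/ml as a sub-toxic cotreatment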
PolyA inhibitor = yeast polyadenylation inhibition; AID 1875; S. cerevisiae SKY197-pL101 polyadenylation reporter, beta-gal luminescence; efflux-impaired pdr1/pdr3 knockout yeast; score 100 = 6 SD above DMSO; activity score, % at 12 µM; actives 0.02% (n = 300,000);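 active = lowest replicate activity score at least 50, where 100 means six control SD above control mean; inconclusive = lowest score under 50 but half or more replicates reach 50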;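 note: yeast exposed to compound for 9 h at 30 °C; higher score means more reporter readthrough which indicates perturbed polyadenylation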
L major viab = reduces viability of Leishmania major promastigotes. resazurin fluorescence viability. inhibition, % at 10 µM. actives 9% (n = 200,000); in the data active = inhibition above about 50%;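 note: promastigotes grown with compound for 44 hours at 28 °C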
Hits are given with their value. The full list was thinned out, with hits kept by preference.

`Cc1ccccc1Nc1nc(N)c2ccccc2n1` gave T cruzi inh inactive, NALP3 yeast inh inactive, NALP1 yeast inh inactive, Calb FLC inactive, PolyA inhibitor inactive and L major viab 95.9.
COc1ccc(C)cc1Nc1nc(N)c2ccccc2n1 was read as T cruzi inh inactive, NALP3 yeast inh inactive, NALP1 yeast inh inactive, Calb FLC inactive and PolyA inhibitor inactive.
Screening COC(=O)C(C)N(C(=O)c1ccc(C(=O)c2ccccc2)cc1)c1c(C)cccc1C (configuration not stated) returned T cruzi inh inactive, NALP3 yeast inh inactive, NALP1 yeast inh inactive, Calb FLC inactive, PolyA inhibitor inactive and L major viab 99.
`S=C(NCc1ccccc1)NC1CCSc2ccccc21` (configuration not stated) gave T cruzi inh inactive, NALP3 yeast inh inactive, NALP1 yeast inh 27, Calb FLC inactive and PolyA inhibitor inactive.
Screening Cc1cccc(N2CCN(C(=O)CCN3C(=S)NC(C)(C)CC3C)CC2)c1C (configuration not stated) returned T cruzi inh inactive, NALP3 yeast inh inactive, NALP1 yeast inh inactive, Calb FLC inactive, PolyA inhibitor inactive and L major viab 65.2.
Screening CC(=O)n1nc(-c2ccccc2)cc1-c1ccccc1 returned T cruzi inh inactive, NALP3 yeast inh inactive, Calb FLC inactive and PolyA inhibitor inactive.
Screening Fc1ccc(Nc2nc(NCc3ccco3)c3ccccc3n2)cc1 returned T cruzi inh 57.0, NALP3 yeast inh inactive, NALP1 yeast inh inactive, Calb FLC inactive and PolyA inhibitor inactive.
Screening CCc1ccc(-c2nc(CN3CCCC(C(=O)O)C3)c(C)o2)cc1 (configuration not stated) returned T cruzi inh inactive, NALP3 yeast inh inactive, NALP1 yeast inh inactive, Calb FLC inactive, PolyA inhibitor inactive and L major viab inactive.
Screening O=C(N[C@H]1C/C=C\C[C@@H](CC(=O)N(CCO)Cc2ccccc2)C(=O)NC[C@H](c2ccccc2)OC1=O)OCC1c2ccccc2-c2ccccc21 returned NALP3 yeast inh inactive.
For O=C(CSc1nnc(-c2ccncc2)o1)NCc1ccccc1 the results were T cruzi inh inactive, NALP3 yeast inh inactive, NALP1 yeast inh inactive, Calb FLC inactive, PolyA inhibitor inactive and L major viab 50.0.
For CCCc1cc(=O)oc2cc(C)cc(OCC(=O)NCc3ccncc3)c12 the results were T cruzi inh inactive, NALP3 yeast inh inactive, NALP1 yeast inh inactive, Calb FLC inactive and PolyA inhibitor inactive.
For CCNC(=S)/N=C(\N)Nc1nc(C)c2cc(C)ccc2n1 the results were T cruzi inh inactive, NALP3 yeast inh inactive, NALP1 yeast inh inactive, Calb FLC inactive, PolyA inhibitor inactive and L major viab 81.4.
`COc1ccc(-n2c(C)c([N+](=O)[O-])c3ccc(O)c(CN(C)C)c32)cc1` gave T cruzi inh inactive, NALP3 yeast inh inactive, NALP1 yeast inh 24, Calb FLC inactive, PolyA inhibitor inactive and L major viab inactive.
Screening COc1ccccc1N1CCN(CC(=O)Nc2ccccc2C(=O)NCCc2ccccc2)CC1 returned NALP3 yeast inh inactive.
COC(=O)c1ccc(NC(=O)COC(=O)C2=NN(c3ccccc3)C(=O)CC2)cc1 was read as NALP3 yeast inh inactive.
For O=C(N/N=C/c1cc(Cl)ccc1O)c1ccccc1Br the results were T cruzi inh inactive, NALP3 yeast inh inactive, NALP1 yeast inh inactive, Calb FLC inactive, PolyA inhibitor inactive and L major viab 98.
For CC1CCCN(CCCOc2ccc([N+](=O)[O-])cc2)C1 (configuration not stated) the results were T cruzi inh inactive, NALP3 yeast inh inactive, NALP1 yeast inh inactive, Calb FLC inactive, PolyA inhibitor inactive and L major viab 89.
Cc1cc(/C=N/NC(N)=S)c(C)n1-c1ccc(Br)cc1 was read as T cruzi inh inactive, NALP3 yeast inh inactive, NALP1 yeast inh inactive, Calb FLC inactive, PolyA inhibitor inactive and L major viab 99.5.
`c1ccc(Nc2nc3ccccc3[nH]2)nc1` gave T cruzi inh inactive, NALP3 yeast inh inactive, NALP1 yeast inh inactive, Calb FLC inactive, PolyA inhibitor inactive and L major viab 100.
Screening COc1ccc(N2CCN(C(c3ccccc3)c3nnnn3Cc3ccc(F)cc3)CC2)cc1 (configuration not stated) returned T cruzi inh inactive, NALP3 yeast inh inactive, NALP1 yeast inh inactive, Calb FLC inactive, PolyA inhibitor inactive and L major viab 66.
`CN(C)CCCNc1ccc(-c2nn(C)c(=O)c3ccccc23)cc1[N+](=O)[O-]` gave T cruzi inh 67.6, NALP3 yeast inh inactive, NALP1 yeast inh inactive, Calb FLC inactive, PolyA inhibitor inactive and L major viab 100.2.
Oc1c(Br)cc(C2N=C(c3ccccc3Cl)NO2)cc1Br (configuration not stated) was read as T cruzi inh inactive, NALP3 yeast inh inactive, NALP1 yeast inh inactive, Calb FLC inactive, PolyA inhibitor inactive and L major viab inactive.
Screening COc1cc(NC(=O)c2cc([N+](=O)[O-])ccc2NC(=O)CN2CCN(c3ccccn3)CC2)cc(OC)c1 returned T cruzi inh inactive, NALP3 yeast inh inactive, NALP1 yeast inh inactive, Calb FLC inconclusive and PolyA inhibitor inactive.
For COC(=O)C(Cc1ccccc1)NC(=O)CNC(=O)c1ccccc1OC (configuration not stated) the results were T cruzi inh inactive, NALP3 yeast inh inactive, NALP1 yeast inh inactive, Calb FLC inactive and PolyA inhibitor inactive.
Screening CCN(Cc1ccccc1)C(=O)CN1C(=O)c2ccccc2S1(=O)=O returned T cruzi inh inactive, NALP3 yeast inh inactive, Calb FLC inactive and PolyA inhibitor inactive.
Screening S=C(Nc1ccc(Cl)cc1Cl)NC1CCN(Cc2ccccc2)CC1 returned T cruzi inh inactive, NALP3 yeast inh inactive, NALP1 yeast inh inactive, Calb FLC inactive, PolyA inhibitor inactive and L major viab 92.
For Cc1nn(Cc2ccc(Cl)cc2)c(C)c1NC(=O)c1cc(C(C)C)on1 the results were T cruzi inh inactive, NALP3 yeast inh inactive, NALP1 yeast inh inactive, Calb FLC inactive and PolyA inhibitor inactive.
Screening Clc1ccc(SCCOCCN2CCOCC2)cc1 returned T cruzi inh 57, NALP3 yeast inh inactive, NALP1 yeast inh inactive, Calb FLC inactive and PolyA inhibitor inactive.
